Source: ChEMBL document CHEMBL1124558, “Differential effects of a series of hydroxamic acid derivatives on 5-lipoxygenase and cyclooxygenase from neutrophils and 12-lipoxygenase from platelets and their in vivo effects on inflammation and anaphylaxis” (J Med Chem, 1989)

Columns and labels:
[1] = target: Cyclooxygenase (Rattus norvegicus) (UniProt P35355+Q63921); test: Inhibition of Prostaglandin G/H synthase in rat polymorphonuclear leukocytes; type: cell-based; parameters: concentration or dose not given beside the values; settings: concentration not given here
How it was run: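 Homogenate of glycogen-elicited rat peritoneal PMNs in 0.1 M Tris-HCl pH 8.2 with 10 μM NDGA, preincubated 5 min at 37 °C with compound (≤0.1% DMSO). [14C]arachidonic acid (8 μM) added with 4 mM glutathione and epinephrine; 10 min reaction. TxB2 and PGF2α separated by TLC and counted.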

Cavia porcellus [2] = test: In vivo inhibitory activity against guinea pig systemic anaphylaxis when administered a compound dose (50 mg/kg) perorally; type: functional; settings: po
How it was run: (§1)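 Male Hartley guinea pigs sensitised ip with ovalbumin (2.7 mg/kg) plus LPS adjuvant, then challenged 2 weeks later with 1% ovalbumin aerosol for 30 s. Pretreated with pyrilamine, indomethacin and propranolol 20 min before challenge. Compound given in PEG 400 1 h before challenge.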

[3] = target: T1, Polyunsaturated fatty acid 5-lipoxygenase (Homo sapiens, UniProt P09917); test: In vitro inhibition of polymorphonuclear leukocyte derived human 5-lipoxygenase
T1 sequence (P09917 whole entry): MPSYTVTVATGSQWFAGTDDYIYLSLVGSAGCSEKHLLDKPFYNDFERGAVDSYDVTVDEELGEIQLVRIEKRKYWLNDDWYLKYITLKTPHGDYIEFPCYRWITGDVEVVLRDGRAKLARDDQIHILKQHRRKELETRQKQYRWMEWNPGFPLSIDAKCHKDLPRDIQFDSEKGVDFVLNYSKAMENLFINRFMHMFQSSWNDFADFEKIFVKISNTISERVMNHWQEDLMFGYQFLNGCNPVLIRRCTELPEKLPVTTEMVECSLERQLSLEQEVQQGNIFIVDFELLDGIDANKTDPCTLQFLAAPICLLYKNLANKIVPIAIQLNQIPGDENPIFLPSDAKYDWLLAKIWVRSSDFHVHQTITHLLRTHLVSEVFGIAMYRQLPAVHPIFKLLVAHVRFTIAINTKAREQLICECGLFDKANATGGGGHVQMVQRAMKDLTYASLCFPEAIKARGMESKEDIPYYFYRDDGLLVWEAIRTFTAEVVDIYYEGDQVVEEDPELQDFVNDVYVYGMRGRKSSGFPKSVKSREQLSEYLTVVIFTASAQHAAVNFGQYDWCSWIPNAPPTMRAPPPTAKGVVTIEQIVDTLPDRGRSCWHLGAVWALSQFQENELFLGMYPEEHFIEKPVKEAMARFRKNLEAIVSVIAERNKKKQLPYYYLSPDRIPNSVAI
How it was run: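 PMNs from venous blood of healthy volunteers, isolated by dextran sedimentation and Percoll gradient (>90% pure) and held in Ca/Mg PBS with 1 mg/mL glucose and 1 μM indomethacin. Challenged with calcium ionophore and [14C]arachidonic acid for 3 min. 5-HETE measured by TLC and scintillation counting; IC50 read graphically.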

[4] = target: T2, Polyunsaturated fatty acid 5-lipoxygenase (Rattus norvegicus, UniProt P12527); test: In vitro inhibition of rat polymorphonuclear leukocyte 5-lipoxygenase
T2 sequence (P12527 whole entry): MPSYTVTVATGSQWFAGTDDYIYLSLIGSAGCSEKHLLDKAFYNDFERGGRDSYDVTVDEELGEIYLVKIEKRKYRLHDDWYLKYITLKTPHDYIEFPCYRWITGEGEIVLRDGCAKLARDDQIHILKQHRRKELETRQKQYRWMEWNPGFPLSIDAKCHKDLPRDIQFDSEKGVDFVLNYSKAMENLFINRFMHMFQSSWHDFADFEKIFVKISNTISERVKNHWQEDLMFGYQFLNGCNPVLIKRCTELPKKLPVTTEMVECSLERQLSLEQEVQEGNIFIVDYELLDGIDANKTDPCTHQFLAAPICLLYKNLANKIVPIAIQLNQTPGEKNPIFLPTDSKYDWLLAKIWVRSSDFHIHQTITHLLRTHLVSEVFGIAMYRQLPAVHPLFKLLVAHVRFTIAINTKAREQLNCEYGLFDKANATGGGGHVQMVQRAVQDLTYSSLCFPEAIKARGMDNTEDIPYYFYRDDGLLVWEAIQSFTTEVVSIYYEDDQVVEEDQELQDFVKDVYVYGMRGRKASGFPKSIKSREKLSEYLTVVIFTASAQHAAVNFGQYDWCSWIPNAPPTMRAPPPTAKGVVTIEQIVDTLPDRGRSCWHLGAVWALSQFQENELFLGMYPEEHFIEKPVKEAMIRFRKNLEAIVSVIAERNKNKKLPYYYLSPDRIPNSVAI
How it was run: (§2)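 Intact glycogen-elicited peritoneal PMNs pooled from 4–5 Sprague-Dawley rats (250 g), preincubated 5 min at 30 °C with compound in DMSO (≤0.1% final) plus 1 μM indomethacin. Challenge with [14C]arachidonic acid (4 μM) and A23187 (0.8 μM) for 3 min. Extraction, TLC, 5-HETE by scintillation counting.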

Mus musculus = test: In vivo inhibition of mouse ear inflammation; type: functional; parameters: concentration or dose not given beside the values
How it was run: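 Compound or ethanol vehicle applied topically to one ear of male DBA/2J mice 60 min before arachidonic acid (2 mg/ear). […] Groups of 5 mice.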

Cavia porcellus [5] = test: In vivo inhibitory activity against guinea pig systemic anaphylaxis when administered a compound dose (10 mg/kg) intravenously; type: functional; settings: iv
[6] = target: T3, Polyunsaturated fatty acid 5-lipoxygenase (Rattus norvegicus) (UniProt P12527); test: In vitro inhibitory activity against polymorphonuclear leukocyte 5-lipoxygenase in rat cell at 1 uM; how it was run: as §2
T3 sequence (whole entry): T2 sequence (P12527 whole entry)

[7] = target: T4, Arachidonate 12-lipoxygenase (Rattus norvegicus) (UniProt Q02759); test: In vitro inhibitory activity against rat platelet 12-lipoxygenase at 30 uM
T4 sequence (whole entry): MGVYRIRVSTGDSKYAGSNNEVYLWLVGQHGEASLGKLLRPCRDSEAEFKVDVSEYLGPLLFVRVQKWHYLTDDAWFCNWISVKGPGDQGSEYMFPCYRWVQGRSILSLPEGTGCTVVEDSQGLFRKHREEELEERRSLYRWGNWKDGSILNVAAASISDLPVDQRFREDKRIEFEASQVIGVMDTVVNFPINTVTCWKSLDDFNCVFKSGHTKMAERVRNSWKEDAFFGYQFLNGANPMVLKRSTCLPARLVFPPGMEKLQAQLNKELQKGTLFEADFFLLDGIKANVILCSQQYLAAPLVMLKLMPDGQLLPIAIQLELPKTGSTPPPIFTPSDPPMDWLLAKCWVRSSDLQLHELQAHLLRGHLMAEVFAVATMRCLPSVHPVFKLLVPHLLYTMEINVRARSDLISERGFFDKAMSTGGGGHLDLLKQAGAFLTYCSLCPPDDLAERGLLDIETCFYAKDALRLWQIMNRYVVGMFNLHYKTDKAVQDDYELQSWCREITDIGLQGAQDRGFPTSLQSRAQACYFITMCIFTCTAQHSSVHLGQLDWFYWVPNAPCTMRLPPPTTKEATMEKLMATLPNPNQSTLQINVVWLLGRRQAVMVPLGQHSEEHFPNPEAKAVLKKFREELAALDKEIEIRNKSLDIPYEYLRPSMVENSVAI
How it was run: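 Cell-free cytosolic 12-lipoxygenase from Sprague-Dawley rat platelets (0.4 mg/mL), preincubated 5 min at 30 °C with compound in DMSO (≤0.1% final), 25 mM Tris pH 7.4, 1 μM indomethacin, 100 μM glutathione; reaction started with 6 μM [14C]arachidonic acid and quenched with citric acid/NDGA after 3 min. 12-HETE isolated by TLC and counted by scintillation; % inhibition, duplicate.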

[8] = target: T1, Polyunsaturated fatty acid 5-lipoxygenase; test: In vitro inhibitory activity against polymorphonuclear leukocyte 5-lipoxygenase in human cell at 10 uM
How it was run: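 Human PMNs from venous blood of a healthy volunteer (EDTA) were purified by dextran sedimentation, a Percoll gradient and NH4Cl red-cell lysis (>90% pure). They were held in Ca/Mg PBS with 1 mg/mL glucose and 1 μM indomethacin, then challenged with A23187 (0.8 μM) and [14C]arachidonic acid (4 μM) for 3 min. 5-HETE was measured by TLC and scintillation counting.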

12-lipoxygenase = 12-lipoxygenase (Rattus norvegicus, UniProt F1LQ70); test: In vitro inhibitory activity against rat platelet 12-lipoxygenase
Sequence of 12-lipoxygenase (F1LQ70 whole entry, looked up): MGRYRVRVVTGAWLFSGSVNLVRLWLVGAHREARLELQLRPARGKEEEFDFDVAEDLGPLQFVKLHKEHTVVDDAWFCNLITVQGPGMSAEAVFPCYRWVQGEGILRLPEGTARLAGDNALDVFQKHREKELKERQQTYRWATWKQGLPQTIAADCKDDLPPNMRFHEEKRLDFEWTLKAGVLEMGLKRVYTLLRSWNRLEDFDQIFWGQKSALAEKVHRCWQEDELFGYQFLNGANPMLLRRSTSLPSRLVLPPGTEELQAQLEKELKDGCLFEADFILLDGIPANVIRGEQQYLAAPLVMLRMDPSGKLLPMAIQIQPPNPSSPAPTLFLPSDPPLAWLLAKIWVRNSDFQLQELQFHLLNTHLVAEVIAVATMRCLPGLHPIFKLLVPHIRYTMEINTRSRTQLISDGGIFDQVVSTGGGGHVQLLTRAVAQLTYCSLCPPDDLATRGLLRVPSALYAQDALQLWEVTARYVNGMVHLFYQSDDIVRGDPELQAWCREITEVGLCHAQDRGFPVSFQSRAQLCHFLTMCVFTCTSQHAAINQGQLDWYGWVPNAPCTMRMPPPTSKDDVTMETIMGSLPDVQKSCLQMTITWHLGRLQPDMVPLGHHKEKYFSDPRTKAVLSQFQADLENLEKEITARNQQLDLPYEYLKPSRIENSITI

Cavia porcellus [9] = test: In vivo inhibitory activity against guinea pig systemic anaphylaxis when administered a compound dose (200 mg/kg) perorally; type: functional; settings: po; how it was run: as §1

inhibition [1] [%]	IC50 [3] [nM]	IC50 [4] [nM]	inhibition [6] [%]	inhibition [7] [%]	Inhibition [8] [%]	Ki (12-lipoxygenase) [nM]	SMILES	inhibition in vivo at 50 mg/kg (Cavia porcellus [2]) [%]	Inhibition (Mus musculus) [%]	inhibition in vivo at 10 mg/kg (Cavia porcellus [5]) [%]	inhibition in vivo at 200 mg/kg (Cavia porcellus [9]) [%]
44	180	300	–	–	–	–	O=C(CCCc1ccccc1)N(O)CCc1ccccc1	17	56	50	–
< 10	–	–	24	3	< 10	–	O=C(/C=C/c1ccc(OCc2ccccc2)cc1)N(O)CCc1ccccc1	–	–	–	–
< 10	–	–	–	–	–	1600	O=C(Cc1ccc(OCc2ccccc2)cc1)N(O)CCc1ccccc1	–	39	–	17
